≈ marks a conversion by molar mass, not a printed value.
How the values were obtained:
Assay type in all cases: functional, organism-based
Aspergillus fumigatus = test: Antifungal activity against Aspergillus fumigatus ATCC 10894
Outline: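 A. fumigatus grown on potato dextrose agar, then in broth at 28 °C for 48 h. Final inoculum was 10^4 mycelial fragments/mL in PDB. Samples were 10 mg/mL DMSO stocks, serially diluted and tested in triplicate. A595 was read after incubation. IC50 came from the inhibition-rate vs concentration plot. MIC was the lowest concentration giving complete growth inhibition.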

Streptococcus pneumoniae = test: Antimicrobial activity against Streptococcus pneumoniae CGMCC 1.1692
Outline: (§1)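 Bacteria grown on Mueller-Hinton agar, then in broth at 37 °C for 24 h. Final suspension was 10^6 cells/mL in MHB. Samples were 10 mg/mL DMSO stocks, serially diluted and tested in triplicate. Absorbance at 595 nm was read after incubation. IC50 came from plotting inhibition rate vs concentration. MIC was the lowest concentration completely inhibiting growth.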

Escherichia coli = test: Antimicrobial activity against Escherichia coli CGMCC 1.2340; outline: as §1
Staphylococcus aureus = test: Antimicrobial activity against Staphylococcus aureus ATCC 6538; outline: as §1

Structure (SMILES)	IC50 (Aspergillus fumigatus)	IC50 (Streptococcus pneumoniae)	IC50 (Escherichia coli)	IC50 (Staphylococcus aureus)	MIC (Aspergillus fumigatus)	MIC (Streptococcus pneumoniae)	MIC (Escherichia coli)	MIC (Staphylococcus aureus)
CCCCOC(=O)c1c(O)cc(C)cc1Oc1c(OC)cc(O)cc1C(=O)OC [BUTYL ASTERRATE]	> 50 µM	> 50 µM	> 50 µM	> 50 µM	–	–	–	–
CCOC(=O)c1c(O)cc(C)cc1Oc1c(OC)cc(O)cc1C(=O)OC [ETHYL ASTERRATE]	> 50 µM	> 50 µM	> 50 µM	> 50 µM	–	–	–	–
OC(Cn1cncn1)(Cn1cncn1)c1ccc(F)cc1F [FLUCONAZOLE]	7.35 µM	–	–	–	163 µM (≈ 50 µg/mL)	–	–	–
COC(=O)c1cc(OC(=O)c2c(O)cc(C)cc2Oc2c(OC)cc(O)cc2C(=O)OC)cc(OC)c1Oc1cc(C)cc(O)c1C(=O)OC [GEOMYCIN A]	> 50 µM	> 50 µM	> 50 µM	> 50 µM	–	–	–	–
COC(=O)c1cc(OC(=O)c2c(O)cc(C)cc2Oc2c(OC)cc(O)cc2C(=O)OC)cc(OC)c1Oc1cc(C)cc(O)c1C(=O)O [GEOMYCIN B]	0.86 µM	–	–	–	29.5 µM (≈ 20 µg/mL)	–	–	–
COC(=O)C1=CC(=O)C=C(OC)[C@]12Oc1cc(C)cc(OC(=O)c3c(O)cc(C)cc3Oc3c(OC)cc(O)cc3C(=O)OC)c1C2=O [GEOMYCIN C]	–	36.2 µM	12.9 µM	17.3 µM	–	152 µM (≈ 100 µg/mL)	30.3 µM (≈ 20 µg/mL)	75.8 µM (≈ 50.1 µg/mL)
CN[C@@H]1[C@H](O[C@H]2[C@H](O[C@H]3[C@H](O)[C@@H](O)[C@H](N=C(N)N)[C@@H](O)[C@@H]3N=C(N)N)O[C@@H](C)[C@]2(O)C=O)O[C@@H](CO)[C@H](O)[C@H]1O [STREPTOMYCIN]	–	–	1.05 µM	–	–	–	11.2 µM (≈ 6.51 µg/mL)	–

Source: ChEMBL document CHEMBL1156653, “Bioactive asterric acid derivatives from the Antarctic ascomycete fungus Geomyces sp” (J Nat Prod, 2008)
